Results: ChEMBL document CHEMBL1132173, “Novel derivatives of 2-pyridinemethylamine as selective, potent, and orally active agonists at 5-HT1A receptors” (J Med Chem, 1999)

Key:
[1] = system: Rattus norvegicus; assay: Effective intraperitoneal dose in vivo in rat after 60 mins to induce lower lip retraction; assay type: functional; conditions: ip, 1 h
Summary of the method: (§1)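 Observed in 10 min windows centred 15 and 60 min post-dose, 10 s each minute, scoring lower lip retraction present or absent (0–10).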

[2] = target: T1, Adrenergic receptor alpha-1 (Rattus norvegicus, UniProt P15823+P23944+P43140); assay: Binding affinity towards Alpha-1 adrenergic receptor using prazosin as a radioligand in rat cortex
T1 sequence (P15823 whole entry): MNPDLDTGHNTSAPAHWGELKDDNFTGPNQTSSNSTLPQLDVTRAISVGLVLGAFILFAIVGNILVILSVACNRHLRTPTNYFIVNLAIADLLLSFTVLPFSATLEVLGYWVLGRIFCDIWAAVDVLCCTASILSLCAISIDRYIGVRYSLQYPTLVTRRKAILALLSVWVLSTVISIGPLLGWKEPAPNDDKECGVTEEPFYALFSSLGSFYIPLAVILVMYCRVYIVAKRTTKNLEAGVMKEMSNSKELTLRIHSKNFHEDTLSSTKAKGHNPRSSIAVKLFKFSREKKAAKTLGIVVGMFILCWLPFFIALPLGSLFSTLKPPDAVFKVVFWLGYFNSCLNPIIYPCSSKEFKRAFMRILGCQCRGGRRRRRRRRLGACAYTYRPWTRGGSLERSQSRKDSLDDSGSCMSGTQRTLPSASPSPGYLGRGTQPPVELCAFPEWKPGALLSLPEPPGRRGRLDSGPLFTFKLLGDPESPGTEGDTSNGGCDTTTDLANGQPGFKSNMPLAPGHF
T1 sequence (P23944 whole entry): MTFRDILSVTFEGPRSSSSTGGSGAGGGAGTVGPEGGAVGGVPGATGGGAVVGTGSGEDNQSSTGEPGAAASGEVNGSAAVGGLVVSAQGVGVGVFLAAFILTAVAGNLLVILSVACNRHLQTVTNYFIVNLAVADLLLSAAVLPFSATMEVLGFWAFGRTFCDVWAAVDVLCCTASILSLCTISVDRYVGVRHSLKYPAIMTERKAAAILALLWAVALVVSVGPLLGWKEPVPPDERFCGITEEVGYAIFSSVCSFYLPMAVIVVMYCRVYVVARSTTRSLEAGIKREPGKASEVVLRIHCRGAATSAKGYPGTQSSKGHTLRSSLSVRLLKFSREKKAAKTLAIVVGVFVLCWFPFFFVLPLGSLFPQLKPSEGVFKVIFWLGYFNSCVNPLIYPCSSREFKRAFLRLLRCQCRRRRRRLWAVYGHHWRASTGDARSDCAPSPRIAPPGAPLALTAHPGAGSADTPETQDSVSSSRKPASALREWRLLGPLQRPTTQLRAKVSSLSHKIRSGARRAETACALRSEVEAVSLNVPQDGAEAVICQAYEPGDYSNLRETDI
T1 sequence (P43140 whole entry): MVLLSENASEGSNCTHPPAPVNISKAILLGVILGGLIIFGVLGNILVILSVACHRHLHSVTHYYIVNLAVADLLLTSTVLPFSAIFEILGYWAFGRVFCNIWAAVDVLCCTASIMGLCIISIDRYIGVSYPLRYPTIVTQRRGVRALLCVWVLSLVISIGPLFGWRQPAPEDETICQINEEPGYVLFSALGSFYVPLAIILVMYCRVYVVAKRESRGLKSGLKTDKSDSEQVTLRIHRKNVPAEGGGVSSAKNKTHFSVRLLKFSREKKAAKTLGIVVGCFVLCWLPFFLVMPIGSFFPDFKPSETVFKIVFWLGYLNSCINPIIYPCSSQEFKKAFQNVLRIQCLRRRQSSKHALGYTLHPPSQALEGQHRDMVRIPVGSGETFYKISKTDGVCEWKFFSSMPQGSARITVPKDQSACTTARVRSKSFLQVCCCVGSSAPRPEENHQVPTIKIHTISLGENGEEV
Summary of the method: (§2)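 Rat tissue membranes, competition against radioligand at 23 °C. Nonspecific binding: 5-HT for 5-HT1A (30 min), (+)-butaclamol for D2 (60 min), phentolamine for α1 (30 min). Tris HCl 50 mM pH 7.4 buffers. Filtration through glass-fibre filters, then scintillation counting. Run in triplicate; IC50 by nonlinear regression; Ki by Cheng–Prusoff; mean pKi of three determinations.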

[3] = target: T2, 5-hydroxytryptamine receptor 1A (Homo sapiens, UniProt P08908); assay: In vitro effective concentration required to inhibit forskolin-stimulated cAMP levels in HA7 cells expressing human 5-HT1A receptor; assay type: functional, cell-based
T2 sequence (P08908 whole entry): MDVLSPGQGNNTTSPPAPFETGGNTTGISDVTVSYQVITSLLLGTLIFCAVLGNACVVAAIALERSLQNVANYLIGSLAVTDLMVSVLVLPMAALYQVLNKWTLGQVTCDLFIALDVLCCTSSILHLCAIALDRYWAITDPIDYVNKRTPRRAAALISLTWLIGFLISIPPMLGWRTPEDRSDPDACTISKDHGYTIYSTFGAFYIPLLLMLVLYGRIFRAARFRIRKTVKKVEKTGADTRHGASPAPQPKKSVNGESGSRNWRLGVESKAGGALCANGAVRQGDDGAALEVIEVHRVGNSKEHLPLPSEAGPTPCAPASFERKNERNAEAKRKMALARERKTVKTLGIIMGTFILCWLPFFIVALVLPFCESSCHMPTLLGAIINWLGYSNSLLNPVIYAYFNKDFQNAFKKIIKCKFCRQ
Summary of the method: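 HeLa HA7 cells stably expressing human 5-HT1A, at 80–90% confluency, antibiotic-free for 24 h. Preincubated 10 min at RT in DMEM/10 mM Hepes, then drug at 0.1 nM–100 µM with 100 µM forskolin and 100 µM IBMX for 10 min at RT. Stopped with 0.1 N HCl; cAMP by radioimmunoassay as % of forskolin control; pEC50.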

[4] = system: Rattus norvegicus; assay: Effective intraperitoneal dose in vivo in rat after 15 mins to induce lower lip retraction; assay type: functional; conditions: ip, 0.25 h; summary of the method: as §1
[5] = system: Rattus norvegicus; assay: Induction of lower lip retraction in rat 60 min after administration, effective peroral dose determined in vivo; assay type: functional; conditions: po, 1 h; summary of the method: as §1
[6] = target: T3, 5-hydroxytryptamine receptor 1A (Rattus norvegicus, UniProt P19327); assay: Binding affinity towards 5-hydroxytryptamine 1A receptor in rat cortex using [3H]8-OH-DPAT as a radioligand; summary of the method: as §2
T3 sequence (P19327 whole entry): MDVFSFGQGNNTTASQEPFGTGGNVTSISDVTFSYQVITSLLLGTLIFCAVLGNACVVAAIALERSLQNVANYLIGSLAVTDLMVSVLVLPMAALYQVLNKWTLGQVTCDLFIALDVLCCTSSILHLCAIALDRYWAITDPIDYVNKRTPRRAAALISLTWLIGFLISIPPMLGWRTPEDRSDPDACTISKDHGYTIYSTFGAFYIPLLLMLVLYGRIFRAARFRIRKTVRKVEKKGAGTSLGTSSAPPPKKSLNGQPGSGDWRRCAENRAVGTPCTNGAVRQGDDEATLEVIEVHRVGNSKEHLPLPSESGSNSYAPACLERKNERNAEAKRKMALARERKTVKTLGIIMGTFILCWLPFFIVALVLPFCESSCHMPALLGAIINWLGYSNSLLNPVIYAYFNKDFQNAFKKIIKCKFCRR

[7] = target: D(2) dopamine receptor (Rattus norvegicus, UniProt P61169); assay: Binding affinity towards Dopamine receptor D2 in rat striatum using YM-09151-2 as a radioligand; assay type: tissue-based; summary of the method: as §2
D(2) dopamine receptor, sequence (P61169 whole entry): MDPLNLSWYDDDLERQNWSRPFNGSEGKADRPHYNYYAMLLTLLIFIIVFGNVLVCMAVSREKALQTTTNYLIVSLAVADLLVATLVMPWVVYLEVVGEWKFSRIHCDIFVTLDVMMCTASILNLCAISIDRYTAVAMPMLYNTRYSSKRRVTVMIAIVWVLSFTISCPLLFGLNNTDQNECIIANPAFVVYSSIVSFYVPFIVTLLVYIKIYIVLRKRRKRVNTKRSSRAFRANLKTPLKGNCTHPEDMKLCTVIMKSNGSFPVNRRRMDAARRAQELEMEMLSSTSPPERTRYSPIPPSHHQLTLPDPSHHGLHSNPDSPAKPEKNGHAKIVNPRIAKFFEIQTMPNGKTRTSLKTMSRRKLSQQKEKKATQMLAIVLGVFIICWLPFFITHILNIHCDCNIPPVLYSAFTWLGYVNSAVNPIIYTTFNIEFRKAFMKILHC

[8] = species on record: Rattus norvegicus; assay: Maximum inhibition of immobility in the rat.(Expressed as percentage of immobility observed in vehicle controls); assay type: functional
Summary of the method: (§3)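 Rat forced swim: 15 min pre-swim in 17 cm water at 25 °C, then 5 min test 24 h later with blind scoring of immobility. Oral dosing (10 mL/kg) 60 min before the test, n = 10 per dose. Inhibition is the difference in median immobility from vehicle controls, as % of the control median.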

[9] = species on record: Rattus norvegicus; assay: Potency to produce a significant inhibition of immobility in the rat.; assay type: functional
Summary of the method: (§4)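 Rat forced swim, 5 min test 24 h after a 15 min pre-swim, with oral dose (10 mL/kg) 60 min before the test, n = 10 per dose. Significant response: immobility <138 s, a value seen in <5% of vehicle controls. ED50 by linear interpolation of % responders.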

[10] = species on record: Rattus norvegicus; assay: Potency to produce a significant inhibition of immobility in rat; assay type: functional; summary of the method: as §4
[11] = species on record: Rattus norvegicus; assay: Maximum inhibition of immobility in the rat (Expressed as percentage of immobility observed in vehicle controls); assay type: functional; summary of the method: as §3
[12] = system: Rattus norvegicus; assay: Effective dose in vivo in rat to induce lower lip retraction; assay type: functional; summary of the method: as §1
[13] = species on record: Rattus norvegicus; assay: Potency to produce a significant inhibition of immobility in the rat; assay type: functional; summary of the method: as §4

Row | SMILES | ED50 [1] [mg/kg] | Log Ki [2] | EC50 [3] [nM] | ED50 [4] [mg/kg] | ED50 [5] [mg/kg] | Ki [6] [nM] | Ki [7] [nM] | Inhibition [8] [%] | ED50 [9] [mg/kg] | ED50 [10] [mg/kg] | Inhibition [11] [%] | ED50 [12] [mg/kg] | ED50 [13] [mg/kg]
1 | O=C(c1ccc(Cl)c(Cl)c1)N1CCC(F)(CNCc2cccc(-c3cccs3)n2)CC1 | 0.32 | -6.72 | 12 | 0.32 | 1.3 | 1.23 | 457 | – | – | – | – | – | –
2 | Cc1ccc(C(=O)N2CCC(F)(CNCc3cccc(N(C)C)n3)CC2)cc1Cl | 0.08 | -6.86 | 5.75 | 0.08 | 0.32 | 0.269 | 129 | – | – | – | – | – | –
3 | CN(C)c1cccc(CNCC2(F)CCN(C(=O)c3ccc(F)c(Cl)c3)CC2)n1 | 0.11 | -6.68 | 3.63 | 0.29 | 0.16 | – | – | >80 | 0.16 | – | – | – | –
4 | O=C(c1ccc(F)c(Cl)c1)N1CCC(F)(CNCc2cccc(-c3ccco3)n2)CC1 | 0.11 | -6.12 | 3.47 | 0.08 | 0.32 | – | – | – | – | 0.09 | >80 | – | –
5 | O=C(c1ccc(Cl)c(Cl)c1)N1CCC(F)(CNCc2cccc(-c3ccco3)n2)CC1 | 0.23 | -6.39 | 2.63 | 0.16 | 0.32 | 1.05 | 1200 | – | – | – | – | – | –
6 | O=C(c1ccc(Cl)c(Cl)c1)N1CCC(F)(CNCc2cccc(-n3cccn3)n2)CC1 | – | – | 28.2 | – | – | 0.204 | – | – | – | – | – | 1.3 | –
7 | O=C(c1ccc(Cl)c(Cl)c1)N1CCC(F)(CNCc2cccc(-c3cnco3)n2)CC1 | 0.32 | -5.9 | 8.91 | 0.32 | 1.3 | 0.468 | 2240 | – | – | – | – | – | –
8 | CNc1nc(CNCC2(F)CCN(C(=O)c3ccc(F)c(Cl)c3)CC2)ccc1C | – | – | 2.14 | 0.02 | 0.08 | – | – | >80 | – | – | – | – | 0.05
9 | O=C(c1ccc(Cl)c(Cl)c1)N1CCC(F)(CNCc2cccc(-c3cc[nH]n3)n2)CC1 | 0.32 | -6.1 | 1.12 | 0.32 | 1.3 | 0.302 | 4070 | – | – | – | – | – | –
10 | CN(C)CCCN1c2ccccc2CCc2ccccc21 [IMIPRAMINE] | – | – | – | – | – | – | – | – | – | 80 | 31 | – | –
